Measured values: PubChem BioAssay AID1496 (Sanford-Burnham Center for Chemical Genomics, 2009)
Among all 220,000 compounds or so, about 990 (0.45%) were called active. The sample holds actives, similar compounds and a random draw of the others, so the mix is not that of the screen. A number with no mark means an inactive call.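 Rule for the calls: active = inhibition over about 50% at 20 µM in the single-dose screen (limit read from the data); inactive = the rest.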

What follows are compounds tested against Runt-related transcription factor 1 (Homo sapiens) + Core-binding factor subunit beta (Homo sapiens) (UniProt Q01196+Q13951) (assay: inhibitors of RUNX1 Runt–CBFb binding, primary screen, biochemical, FRET, Cerulean-Runt, Venus-CBFb, uHTS (AID 1496;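 note: 0% = DMSO wells and 100% = excess unlabeled CBFb competitor control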)). Conditions: Cerulean-Runt/Venus-CBFb FRET ratio 530/480, 1 h; at 20 µM; stronger effect = higher value.
How it was run: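 Schedule: protein complex preformed 1 h, compound exposure 1 h, room temperature, dark; test system: Cerulean-labeled Runt domain protein; amount: 100 nM per protein; buffer or medium: Tris 50 mM pH 7.5, KCl, K2SO4, 0.01% BSA; read-out: loss of energy transfer signal; detection: FRET fluorescence; controls: 5 µM unlabeled CBFb as full-inhibition high control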

Sequence of Runt-related transcription factor 1 (Homo sapiens) + Core-binding factor subunit beta (Homo sapiens) (Q01196 whole entry, looked up, the tested form may be a part): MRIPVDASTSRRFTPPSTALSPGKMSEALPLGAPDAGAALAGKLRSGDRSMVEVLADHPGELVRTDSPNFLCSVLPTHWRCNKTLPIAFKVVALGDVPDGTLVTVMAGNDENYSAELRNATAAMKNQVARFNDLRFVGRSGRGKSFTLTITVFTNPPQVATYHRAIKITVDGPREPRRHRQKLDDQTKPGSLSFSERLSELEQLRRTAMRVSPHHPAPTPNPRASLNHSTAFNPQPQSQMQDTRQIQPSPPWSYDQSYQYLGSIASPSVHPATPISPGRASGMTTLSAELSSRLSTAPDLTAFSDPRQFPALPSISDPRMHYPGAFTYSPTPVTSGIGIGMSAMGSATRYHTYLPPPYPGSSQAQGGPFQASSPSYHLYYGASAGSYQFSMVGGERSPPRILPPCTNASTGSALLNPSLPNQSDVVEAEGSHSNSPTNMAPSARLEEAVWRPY
Sequence of Runt-related transcription factor 1 (Homo sapiens) + Core-binding factor subunit beta (Homo sapiens) (Q13951 whole entry, looked up, the tested form may be a part): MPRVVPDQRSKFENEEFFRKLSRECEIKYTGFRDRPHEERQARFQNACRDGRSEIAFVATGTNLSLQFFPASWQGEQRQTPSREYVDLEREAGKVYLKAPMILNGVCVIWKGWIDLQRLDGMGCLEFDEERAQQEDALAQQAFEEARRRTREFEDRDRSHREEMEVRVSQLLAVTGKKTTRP

Row | Structure (SMILES) | inhibition
1 | Cc1cccc(-n2c(N)c(C(=O)N3CCN(C)CC3)sc2=S)c1 | 55.8% (active)
2 | CC(C)C[C@H](CO)Nc1nc(N(C)c2cccc(Cl)c2)c2ncn(C(C)C)c2n1 | -4.6%
3 | O=C1CCCCC1C(=O)c1ccccc1 (stereo not drawn) | 1.7%
4 | COc1cccc2sc(NNC(=O)c3nc4ccccc4s3)nc12 | 32.7%
5 | Cc1ccc(-n2c(N)c(C(=O)N3CCOCC3)sc2=S)c(C)c1 | 40.6%
6 | Cc1ccnc(N2C(=O)c3ccccc3C2Nc2ccc3c(c2)OCCO3)c1 (stereo not drawn) | 1.5%
7 | COC(=O)c1cc(NC(=O)c2cc(C(C)(C)C)nn2Cc2cccc(C)c2)ccc1N1CCOCC1 | -4%
8 | Cn1nnc(NC(=S)NC(=O)c2ccccc2)n1 | 10.1%
9 | O=C(O)c1ccccc1C(=O)Nc1ccccc1[N+](=O)[O-] | -1.2%
10 | O=C(NCc1ccco1)c1cccn2c(=O)c3c4c(sc3nc12)CCCC4 | 12.3%
11 | Nc1c(Cl)cc(S(N)(=O)=O)cc1S(N)(=O)=O | 0%
12 | O=C(CN1CCN(S(=O)(=O)/C=C/c2ccccc2)CC1)Nc1ccc(N2CCOCC2)cc1 | 0.6%
13 | COc1cccc2sc(Nc3nc(C)c(C(C)=O)s3)nc12 | 66.3% (active)
14 | CCOc1ccc2sc(NS(=O)(=O)c3ccc(N)cc3)nc2c1 | 0.7%
15 | Cc1ccc(C(=O)OC(C)CN2CCOCC2)cc1 (stereo not drawn) | 1.3%
16 | O=C(/C=C/c1ccc2c(c1)OCCO2)c1ccc(O)cc1 | -2.3%
17 | O=C(NC1CCCCC1)C1c2ccccc2C(=O)N1Cc1ccco1 (stereo not drawn) | 1.8%
18 | O=C(NCc1ccco1)C1CCCN(S(=O)(=O)c2ccccc2)C1 (stereo not drawn) | -0.1%
19 | COc1ccc(N2CCN(C(=O)CSc3nc4cc(OC)c(OC)cc4cc3C#N)CC2)cc1 | 12.5%
20 | Cc1noc(C)c1-c1nc(CSc2ccc(Cl)cc2)no1 | 0.4%
21 | COc1cccc(C(=O)c2cc3ccc(O)cc3oc2=O)c1 | 126% (active)
22 | CCn1c(NC(=O)c2ccccc2)c(-c2cccs2)c(=O)c2ccccc21 | -4.7%
23 | CCn1c(SCC(=O)N/N=C/c2ccncc2)nc2ccccc21 | -0.7%
24 | Cn1nc(C(F)(F)F)c(-c2ccc(F)cc2)c1NC(=O)CSCC(=O)O | 3.4%

Row | Structure (SMILES) | inhibition
25 | N/C(=N\OC(=O)Nc1ccccc1)c1ccno1 | 0.1%
26 | CCN1/C(=C/C(=S)Nc2ccccc2)Sc2ccccc21 | 59.1% (active)
27 | COC(=O)c1ccc(C(=O)OC)c(NC(=S)N2CCCCC2)c1 | 54% (active)
28 | COc1c(O)ccc2c1CN1CCc3cc4c(cc3C1C2)OCO4 (stereo not drawn) | 66.6% (active)
29 | O=c1c2cc(-c3ccccc3)sc2nc2n1N=C(c1cccs1)CS2 | -2.4%
30 | COc1ccc(C(=O)C2CCCN(C(=O)c3cnsn3)C2)c(C)c1 (stereo not drawn) | -0.7%
31 | CCCN(CCC)S(=O)(=O)c1ccc(C(=O)N2CC3CCC(CC3)C2)cc1 | -0.8%
32 | CC(C)=C(NC(=O)c1ccco1)C(=O)NCCc1nc2ccccc2[nH]1 | 1.2%
33 | NNC(=O)c1cccc(COCC(F)(F)C(F)F)c1 | -0.3%
34 | N#CC1=C(N)N(c2ccccc2)C2=C(C(=O)CCC2)C1c1ccccc1 (stereo not drawn) | 6.6%
35 | C/C(=N/OC(=O)c1c(-c2c(F)cccc2Cl)noc1C)c1cnccn1 | -0.3%
36 | Cc1c(Cc2ccccc2)c(=O)oc2cc(OCC(N)=O)ccc12 | -0.8%
37 | CCN(CC)S(=O)(=O)c1ccc(N2CCOCC2)c(NC(=O)C2COc3ccccc3O2)c1 (stereo not drawn) | 84.6% (active)
38 | CCOC(=O)c1ccc(NC(=O)c2nc[nH]c2C(=O)N[C@@H](CCCCNC(=O)OC(C)(C)C)C(=O)OC(C)(C)C)cc1 | -5.6%
39 | C=CCNC(=S)NNC(=O)c1cc(Cl)ccc1OC | 0.2%
40 | O=c1[nH]c2ccccc2n2c(-c3ccccc3)nnc12 | 53% (active)
41 | COc1ccc(-c2cn3ccc(C)cc3n2)cc1 | 0.2%
42 | O=c1cc(CN2CCN(S(=O)(=O)/C=C/c3ccccc3)CC2)c2ccc(O)cc2o1 | 74.1% (active)
43 | CS(=O)(=O)N(CC(O)Cn1c2ccccc2c2ccccc21)c1cccc2ccccc12 (stereo not drawn) | -3.3%
44 | Fc1cccc(Cl)c1CSc1ccc(-c2ccco2)nn1 | 40.3%
45 | CCC(C)(C)NC(=O)C(c1ccc(O)cc1)N(C(=O)Cn1nnc2ccccc21)c1ccc(NC(C)=O)cc1 (stereo not drawn) | 0.4%
46 | CCOc1ccccc1C1C(C(=O)OC)=CN(C)C=C1C(=O)OC | 9.9%
47 | CCOC(=O)c1c(NC(=S)Nc2ccccc2)sc2c1CCN(C)C2 | 66.5% (active)
48 | CN(C)S(=O)(=O)c1ccc(Cl)c(NC(=O)COC(=O)CC(NC(N)=O)c2ccc(Cl)cc2)c1 (stereo not drawn) | -1.9%
